Results published in ChEMBL document CHEMBL2010803, “Novel NSAID 1-acyl-4-cycloalkyl/arylsemicarbazides and 1-acyl-5-benzyloxy/hydroxy carbamoylcarbazides as potential anticancer agents and antioxidants” (Eur J Med Chem, 2012).
The source made the active and inactive calls. The rule behind the calls is not given here.

How the values were obtained:
[1] = tested on: Vesicular stomatitis virus; test: Antiviral activity against Vesicular stomatitis virus infected in human cervix carcinoma cells assessed as inhibition of virus-induced cytopathic effect at 0.32 to 100 uM; assay type: functional, organism-based
In short: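 Confluent human cervix carcinoma (HeLa) cultures received 100 CCID50 of VSV together with the compound at 100, 40, 8, 1.6 or 0.32 μM. Cytopathicity was read at the point of full CPE in infected, untreated control wells.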

[2] = tested on: Influenza B virus; test: Antiviral activity against Influenza B virus infected in MDCK cells assessed as inhibition of virus-induced cytopathic effect at 0.32 to 100 uM; assay type: functional, organism-based
In short: (§1)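 Confluent MDCK monolayers were infected in the presence of the compound at 100, 40, 8, 1.6 and 0.32 μM. Viral cytopathicity was scored once it was complete in untreated infected control cultures.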

[3] = tested on: Radical scavenging activity; test: Antioxidant activity assessed as DPPH free radical scavenging activity at 100 uM after 60 mins by spectrophotometric analysis; assay type: functional
In short: (§2)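 0.05 mM DPPH in absolute ethanol mixed with an equal volume of compound in DMSO (final 100 μM). Shaken and left 20 or 60 min, then absorbance read at 517 nm and percent activity calculated. Three replicates, averaged.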

[4] = tested on: Feline coronavirus; test: Antiviral activity against Feline coronavirus infected in feline CRFK cells assessed as inhibition of virus-induced cytopathic effect at 0.32 to 100 uM; assay type: functional, organism-based
In short: (§3)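 Confluent cell cultures were infected with 100 CCID50 of virus in the presence of test compound at 100, 40, 8, 1.6 and 0.32 μM. Cytopathic effect was scored once it was complete in untreated infected controls.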

[5] = tested on: Influenza A virus; test: Antiviral activity against Influenza A virus H3N2 infected in MDCK cells assessed as inhibition of virus-induced cytopathic effect at 0.32 to 100 uM; assay type: functional, organism-based; in short: as §1
[6] = tested on: Human respirovirus 3; test: Antiviral activity against Parainfluenza virus 3 infected in african green monkey Vero cells assessed as inhibition of virus-induced cytopathic effect at 0.32 to 100 uM; assay type: functional, organism-based; in short: as §3
[7] = tested on: Punta Toro virus; test: Antiviral activity against Punta Toro virus infected in african green monkey Vero cells assessed as inhibition of virus-induced cytopathic effect at 0.32 to 100 uM; assay type: functional, organism-based; in short: as §3
[8] = tested on: CCRF-CEM; test: Cytostatic activity against human CEM cells after 3 days by coulter counter analysis; assay type: functional, cell-based; conditions: 72 h
In short: (§4)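 300,000–500,000 cells/ml mixed 1:1 with compound dilutions and incubated at 37 °C for 2 days (L1210) or 3 days (CEM, HeLa). Cell number counted with a Coulter counter; HeLa trypsinized before counting.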

[9] = Antioxidant activity assessed as inhibition of AAPH-induced linoleic acid lipid peroxidation by measuring conjugated diene hydroperoxide level; assay type: functional; design: concentration or dose not given beside the values
In short: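 Linoleic acid sodium salt (10 μL of 16 mM) in 0.05 M phosphate buffer pH 7.4 at 37 °C. Oxidation started under air with 50 μL of 40 mM AAPH. Conjugated diene hydroperoxide formation followed as absorbance rise at 234 nm; control contains the same DMSO level. At least triplicate.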

[10] = tested on: Radical scavenging activity; test: Antioxidant activity assessed as DPPH free radical scavenging activity at 100 uM after 20 mins by spectrophotometric analysis; assay type: functional; in short: as §2
[11] = tested on: Human immunodeficiency virus 2; test: Antiviral activity against HIV2 ROD infected in human CEM cells assessed as inhibition of virus-induced CEM giant cell formation at 0.32 to 100 uM after 4 days; assay type: functional, organism-based; conditions: ISOLATE ROD, CCRF-CEM
In short: (§5)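 CEM cells (~3 × 10^5 cells/cm³) exposed to 100 CCID50/ml of virus and seeded into wells holding compound dilutions. Incubated 4 days at 37 °C, then giant cell formation examined microscopically.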

[12] = tested on: HeLa; test: Cytostatic activity against human HeLa cells after 3 days by coulter counter analysis; assay type: functional, cell-based; conditions: 72 h; in short: as §4
[13] = tested on: Human alphaherpesvirus 1; test: Antiviral activity against HSV1 KOS infected in human lung fibroblast assessed as inhibition of virus-induced cytopathic effect at 0.32 to 100 uM; assay type: functional, organism-based; in short: as §3
[14] = tested on: L1210; test: Cytostatic activity against mouse L1210 cells after 2 days by coulter counter analysis; assay type: functional, cell-based; conditions: L1210, 48 h; in short: as §4
[15] = tested on: Coxsackievirus B4; test: Antiviral activity against Coxsackievirus B4 infected in human cervix carcinoma cells assessed as inhibition of virus-induced cytopathic effect at 0.32 to 100 uM; assay type: functional, organism-based; in short: as §3
[16] = tested on: MCF7; test: Cytostatic activity against human MCF7 cells after 72 hrs by MTT assay; assay type: functional, cell-based; conditions: MCF7, 72 h
In short: (§6)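 Monolayers in DMEM with 10% FBS, 2 mM L-glutamine and penicillin/streptomycin, 37 °C, 5% CO2. Seeded at 1–3 × 10^4 cells/ml, then compound added in tenfold dilutions (10⁻⁸–10⁻⁴ M) for 72 h. MTT read at 570 nm; percent growth taken against time-zero and untreated controls. IC50 by linear regression; quadruplicate, at least two experiments.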

[17] = tested on: Coxsackievirus B4; test: Antiviral activity against Coxsackievirus B4 infected in african green monkey Vero cells assessed as inhibition of virus-induced cytopathic effect at 0.32 to 100 uM; assay type: functional, organism-based; in short: as §3
[18] = tested on: Sindbis virus; test: Antiviral activity against Sindbis virus infected in african green monkey Vero cells assessed as inhibition of virus-induced cytopathic effect at 0.32 to 100 uM; assay type: functional, organism-based; in short: as §3
[19] = tested on: NCI-H460; test: Cytostatic activity against human NCI-H460 cells after 72 hrs by MTT assay; assay type: functional, cell-based; conditions: NCI-H460, 72 h; in short: as §6
[20] = tested on: Vesicular stomatitis virus; test: Antiviral activity against VSV infected in human lung fibroblast assessed as inhibition of virus-induced cytopathic effect at 0.32 to 100 uM; assay type: functional, organism-based
[21] = tested on: HCT-116; test: Cytostatic activity against human HCT116 cells after 72 hrs by MTT assay; assay type: functional, cell-based; conditions: HCT-116, 72 h; in short: as §6
[22] = tested on: Human alphaherpesvirus 2; test: Antiviral activity against HSV2 G infected in human lung fibroblast assessed as inhibition of virus-induced cytopathic effect at 0.32 to 100 uM; assay type: functional, organism-based; conditions: strain G; in short: as §3
[23] = tested on: Human immunodeficiency virus 1; test: Antiviral activity against HIV1 3B infected in human CEM cells assessed as inhibition of virus-induced CEM giant cell formation at 0.32 to 100 uM after 4 days; assay type: functional, organism-based; conditions: CCRF-CEM; in short: as §5
[24] = tested on: Felid alphaherpesvirus 1; test: Antiviral activity against Feline herpesvirus infected in feline CRFK cells assessed as inhibition of virus-induced cytopathic effect at 0.32 to 100 uM; assay type: functional, organism-based; in short: as §3
[25] = tested on: Mammalian orthoreovirus 1; test: Antiviral activity against Reovirus-1 infected in african green monkey Vero cells assessed as inhibition of virus-induced cytopathic effect at 0.32 to 100 uM; assay type: functional, organism-based; in short: as §3
[26] = tested on: Respiratory syncytial virus; test: Antiviral activity against RSV infected in human cervix carcinoma cells assessed as inhibition of virus-induced cytopathic effect at 0.32 to 100 uM; assay type: functional, organism-based; in short: as §3
[27] = tested on: Vaccinia virus; test: Antiviral activity against Vaccinia virus infected in human lung fibroblast assessed as inhibition of virus-induced cytopathic effect at 0.32 to 100 uM; assay type: functional, organism-based; conditions: Orthopoxvirus vaccinia
[28] = tested on: Glycine max; test: Inhibition of soybean LOX assessed as conversion of sodium linoleate to 13- hydroperoxylinoleic acid at 100 uM
[29] = tested on: Influenza A virus; test: Antiviral activity against Influenza A virus H1N1 infected in MDCK cells assessed as inhibition of virus-induced cytopathic effect at 0.32 to 100 uM; assay type: functional, organism-based; in short: as §1
[30] = dose or concentration not given here

Structure (SMILES)	inhibition [1]	inhibition [2]	Activity [3]	inhibition [4]	inhibition [5]	inhibition [6]	inhibition [7]	IC50 [8]	Activity [10]	inhibition [11]	IC50 [12]	inhibition [13]	IC50 [14]	inhibition [15]	IC50 [16]	inhibition [17]	inhibition [18]	IC50 [19]	inhibition [20]	IC50 [21]	other results
CC(C)Cc1ccc(C(C)C(=O)NN)cc1 (centres undefined)	inactive	inactive	1%	inactive	inactive	inactive	inactive	147 µM	inactive	inactive	129 µM	inactive	170 µM	inactive	> 100 µM	inactive	inactive	> 100 µM	inactive	> 100 µM	inhibition [9, 30]: 6%; inhibition [22]: inactive; inhibition [23]: inactive; inhibition [24]: inactive; inhibition [25]: inactive; inhibition [26]: inactive; inhibition [27]: inactive; inhibition [28]: 8%; inhibition [29]: inactive
CC(C(=O)NNC(=O)NOCc1ccccc1)c1cccc(Cc2ccccc2)c1 (centres undefined)	inactive	inactive	6%	inactive	inactive	inactive	inactive	101 µM	3%	inactive	78 µM	inactive	79 µM	inactive	41 µM	inactive	inactive	82 µM	inactive	56 µM	inhibition [9]: inactive; inhibition [22]: inactive; inhibition [23]: inactive; inhibition [24]: inactive; inhibition [25]: inactive; inhibition [26]: inactive; inhibition [27]: inactive; inhibition [28]: inactive; inhibition [29]: inactive
CC(C(=O)NNC(=O)NNC(=O)NOCc1ccccc1)c1cccc(Cc2ccccc2)c1 (centres undefined)	inactive	inactive	19%	inactive	inactive	inactive	inactive	96 µM	10%	inactive	76 µM	inactive	102 µM	inactive	19 µM	inactive	inactive	> 100 µM	inactive	64 µM	inhibition [9, 30]: 100%; inhibition [22]: inactive; inhibition [23]: inactive; inhibition [24]: inactive; inhibition [25]: inactive; inhibition [26]: inactive; inhibition [27]: inactive; inhibition [28]: inactive; inhibition [29]: inactive
CC(C)Cc1ccc(C(C)C(=O)NNC(=O)NCC2CCCCC2)cc1 (centres undefined)	inactive	inactive	6%	inactive	inactive	inactive	inactive	26 µM	3%	inactive	142 µM	inactive	44 µM	inactive	13 µM	inactive	inactive	29 µM	inactive	21 µM	inhibition [9, 30]: 16%; inhibition [22]: inactive; inhibition [23]: inactive; inhibition [24]: inactive; inhibition [25]: inactive; inhibition [26]: inactive; inhibition [27]: inactive; inhibition [28]: 25%; inhibition [29]: inactive
CC(C(=O)NN)c1cccc(Oc2ccccc2)c1 (centres undefined)	inactive	inactive	1%	inactive	inactive	inactive	inactive	154 µM	inactive	inactive	120 µM	inactive	212 µM	inactive	> 100 µM	inactive	inactive	> 100 µM	inactive	> 100 µM	inhibition [9, 30]: 10%; inhibition [22]: inactive; inhibition [23]: inactive; inhibition [24]: inactive; inhibition [25]: inactive; inhibition [26]: inactive; inhibition [27]: inactive; inhibition [28]: 3%; inhibition [29]: inactive
CC(C(=O)NN)c1cccc(Cc2ccccc2)c1 (centres undefined)	inactive	inactive	inactive	inactive	inactive	inactive	inactive	150 µM	inactive	inactive	142 µM	inactive	212 µM	inactive	> 100 µM	inactive	inactive	> 100 µM	inactive	> 100 µM	inhibition [9, 30]: 6%; inhibition [22]: inactive; inhibition [23]: inactive; inhibition [24]: inactive; inhibition [25]: inactive; inhibition [26]: inactive; inhibition [27]: inactive; inhibition [28]: 10%; inhibition [29]: inactive
